Source: PubChem BioAssay
DENV2 CPE rescue: DENV2-induced cell death inhibition; CPE inhibition, % at 9.99 µM; AID 651640; DENV2-infected cells, cytopathic effect rescue, plate reader; 350,000 compounds, 1.7% hits; in the data active = CPE inhibition above about 20%, passing the limit was not always enough; inconclusive = no clear call, values can overlap the other calls; tested in BHK-21 cells
CaV13 FRET inh: Primary screen for inhibitors of IQ motif and Ca2+-dependent inactivation inhibitor domain binding in CACNA1D, Förster resonance energy transfer in living cells, …. 340,000 compounds, 0.098% hits. AID 743397. inhibition, % at 12.3 µM. HEK cells, CFP/YFP FRET ICDI-IQ, plate reader, 10 min; percent FRET-ratio fall versus neutral wells;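 active = mean replicate inhibition of at least 30% and at least 1% of replicates passing that level; inconclusive = only one of the two criteria is met; inactive = neither criterion is met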
S100A4 inh HTS: inhibitors of human S100A4 binding to myosin IIA peptide; P26447; S100A4/TAMRA-MyoIIA peptide fluorescence polarization; inhibition, % at 10.7 µM; 360,000 compounds, 0.14% hits;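 active = mean inhibition of at least 70% across replicates, with every replicate also reaching that level; inconclusive = mean inhibition reaches 70% but some replicates fall short; inactive = mean inhibition below 70%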
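Material: human S100A4 monomer with TAMRA-labelled myosin IIA peptide; buffer or medium: HEPES pH 7.2 with CaCl2, KCl, NaCl, DTT, Triton; compound dosing: one concentration per compound; schedule: 5 min incubation before reading; benchmarks: neutral control DMSO, positive control TFP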
SIRT5 inh: blocks human SIRT5 desuccinylation of peptide | AID 652115 | Q9NXA8 | inhibition, % at 15 µM | 330,000 compounds, 1.1% hits | Purified SirT5, succinyl-peptide AMC, trypsin-coupled fluorescence; in the data active = inhibition above about 15%; inconclusive = no clear call, values can overlap the other calls
AF4-AF9 inh: blocks AF4 peptide binding to human AF9 | P42568 | AlphaScreen, biotin-AF4 peptide binding to FLAG-AF9 | inhibition, % at 10 µM | 350,000 compounds, 0.47% hits | AID 651704;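 active = every replicate reaching a set inhibition limit, whatever the replicate mean, cut at about 25% in these data; inconclusive = mean inhibition reaches that limit but some replicates miss it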
Target sequence (P42568 whole entry, looked up): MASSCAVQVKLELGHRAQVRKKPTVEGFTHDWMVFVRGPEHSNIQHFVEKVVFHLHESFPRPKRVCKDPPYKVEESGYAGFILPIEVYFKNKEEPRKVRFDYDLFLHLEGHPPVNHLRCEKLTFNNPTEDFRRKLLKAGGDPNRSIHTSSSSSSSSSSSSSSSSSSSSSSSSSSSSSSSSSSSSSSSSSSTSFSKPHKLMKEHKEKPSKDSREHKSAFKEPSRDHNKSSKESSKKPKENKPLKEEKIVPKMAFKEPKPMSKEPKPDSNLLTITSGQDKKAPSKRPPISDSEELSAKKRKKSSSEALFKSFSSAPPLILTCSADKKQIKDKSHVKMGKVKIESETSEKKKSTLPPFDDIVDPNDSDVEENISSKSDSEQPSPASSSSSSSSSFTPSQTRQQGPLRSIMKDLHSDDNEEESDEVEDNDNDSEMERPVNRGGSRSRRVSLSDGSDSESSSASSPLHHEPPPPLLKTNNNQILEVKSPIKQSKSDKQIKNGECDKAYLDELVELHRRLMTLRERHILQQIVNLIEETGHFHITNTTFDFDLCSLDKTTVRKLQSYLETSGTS
Numbers stand for hits; . = inactive; ? = inconclusive; / = no result shown; + = active, no number; ! = not confirmed by another sample. An excerpt weighted towards active compounds, which were near 2.7% of everything screened.

SMILES	DENV2 CPE rescue	CaV13 FRET inh	S100A4 inh HTS	SIRT5 inh	AF4-AF9 inh
CC(C)NC(=O)Nc1ccc2c(c1)C(=O)N([C@@H](C)CO)C[C@H](C)[C@H](CN(C)C(=O)Nc1ccc(F)cc1)O2	.	/	.	.	.
C[C@@H]1CN([C@@H](C)CO)C(=O)Cc2cc(NC(=O)c3ccncc3)ccc2O[C@H]1CN(C)S(=O)(=O)c1cccs1	24	/	.	.	.
Cn1cnc(S(=O)(=O)N2C[C@@H](O)COC[C@H]3O[C@H](CC(=O)NC4CCCC4)CC[C@@H]32)c1	.	/	.	.	.
CCC(C)c1ccc(NC(=O)NCCN2CCCCC2)cc1 (configuration not stated)	30	.	.	/	.
CNC[C@@H]1Oc2c(NS(=O)(=O)c3ccc(F)cc3)cccc2C(=O)N([C@H](C)CO)C[C@H]1C	21	/	?	.	.
CC(C)NC(=O)N(C)C[C@@H]1Oc2ccc(NS(=O)(=O)c3cccs3)cc2CC(=O)N([C@@H](C)CO)C[C@H]1C	.	/	.	.	.
c1ccc(CN2CCC3CC2c2cc(N4CCCCC4)ccc23)cc1 (configuration not stated)	.	.	.	.	.
COCCNC(=O)C1(C)C=CC2(CCCCC2)N1C(=O)c1ccccc1 (configuration not stated)	.	.	.	.	.
Cc1ccc(-c2ccc([C@@H]3[C@H]4CN(S(=O)(=O)c5cccc(C)c5)CCCCN4[C@H]3CO)cc2)cc1	.	/	.	18	.
Cc1cc(CNC(=O)c2cc(COc3c(F)cccc3F)on2)nn1C	.	.	.	.	.
C[C@H]1CN([C@@H](C)CO)C(=O)c2cc(NC(=O)CCN3CCOCC3)ccc2O[C@@H]1CN(C)Cc1ccc2c(c1)OCO2	.	/	.	.	.
O=C(N[C@@H]1CC[C@H](CCn2cc(-c3ccccn3)nn2)O[C@H]1CO)c1ccc(F)cc1	.	/	.	.	.
C[C@@H]1CN([C@H](C)CO)C(=O)c2cc(NC(=O)Nc3cccc4ccccc34)ccc2O[C@@H](C)CCCCO[C@H]1CN(C)Cc1ccc(Cl)c(Cl)c1	.	/	.	/	.
COc1ccccc1NC(=O)CN1CCN(C(=O)C2CCCO2)CC1 (configuration not stated)	.	.	.	46	.
CCCNC(=O)N1CC[C@@H]2[C@@H](CO)N(C)c3ccc(-c4ccc(F)cc4)cc3[C@@H]21	.	/	93	.	.
O=C(Nc1ccc(F)cc1)OCCN1CCN(Cc2ccccc2)CCC1=O	/	.	.	.	.
COC(=O)[C@@]12CCCN1[C@H](c1ccc(-c3ccccc3)cc1)[C@@H]1C(=O)N(C)C(=O)[C@@H]12	66	.	.	.	.
COC(=O)c1sc(-c2ccccc2)cc1NC(=O)C1CC1	.	.	.	.	.
CN1CCN(C(=O)C[C@@H]2CC[C@H](NS(=O)(=O)c3cccc(F)c3)[C@@H](CO)O2)CC1	.	/	.	.	.
CS(=O)(=O)Nc1ccc2c(c1)[C@H]1C[C@@H](CC(=O)NCc3cccc(F)c3)O[C@@H](CO)[C@H]1O2	.	/	.	.	.
CC(C)(C)NC(=O)C(c1ccccc1)n1c(=O)c(-c2ccco2)nc2ccccc21 (configuration not stated)	?	.	.	.	.
COc1ccc2c3c(n(C)c2c1)[C@H](CO)NCC31CN(Cc2ccccc2Cl)C1	.	/	.	.	42.9
C[C@@H]1CN([C@@H](C)CO)C(=O)c2cc(NS(C)(=O)=O)ccc2O[C@@H](C)CCCCO[C@H]1CN(C)S(=O)(=O)c1cn(C)cn1	.	/	.	.	.
CC(C)C(=O)NC(=S)/C=C1/N(C)c2ccccc2C1(C)C	.	.	.	.	.
COc1cccc(C#Cc2ccc3c(c2)[C@@H]2[C@@H](CCN2S(=O)(=O)c2cccc(OC)c2)[C@@H](CO)N3)c1	.	/	.	/	.
SMILES	DENV2 CPE rescue	CaV13 FRET inh	S100A4 inh HTS	SIRT5 inh	AF4-AF9 inh
CO[C@H]1CN(C)C(=O)c2cc(NC(=O)Nc3ccccc3F)ccc2OC[C@@H](C)N(CC2CC2)C[C@H]1C	.	/	.	.	.
O=C(Nc1ccccc1F)N[C@@H]1CC[C@H](CCNC(=O)C2CCCCC2)O[C@H]1CO	.	/	90.2	.	.
CC[C@H](C)[C@H](NC(N)=O)C(=O)Nc1ccc(NC(C)=O)cc1	.	.	.	.	96
COc1ccc([C@H]2C(C(=O)O)=C[C@@H](C(C)(C)C)N2S(=O)(=O)c2ccccc2)cc1	83	.	.	.	.
Cc1cn2c(N)c(C=C3C=C(Cl)C(=O)C(Cl)=C3)c(=O)nc2s1	.	.	.	20	.
COc1ccc2c3c(n(C)c2c1)[C@H](CO)NCC31CCN(Cc2ccc(-c3ccccn3)cc2)CC1	.	/	.	/	30.3
COc1ccc(S(=O)(=O)Nc2ccc3c(c2)C(=O)N([C@@H](C)CO)C[C@@H](C)[C@@H](CN(C)S(=O)(=O)c2ccc(C)cc2)O3)cc1	.	/	.	.	.
O=C(NCC[C@@H]1CC[C@@H](NC(=O)C2CCCC2)[C@@H](CO)O1)c1ccc(F)cc1	.	/	.	.	.
CCCNC(=O)N1[C@@H]2CNC[C@H]1C2c1ccc(-c2ccc(C#N)cc2)cc1 (some centres not stated)	.	/	.	.	.
O=C1c2cccc3cccc(c23)C(=O)N1CC1CCN(CC(O)COc2ccc3ccccc3c2)CC1 (configuration not stated)	.	.	.	.	.
C[C@@H]1CN([C@H](C)CO)C(=O)Cc2cc(NS(=O)(=O)c3ccc(Cl)cc3)ccc2O[C@@H]1CN(C)C(=O)Nc1ccccc1	26.8	/	.	.	.
CCCNC(=O)C[C@@H]1CC[C@@H]2[C@H](COC[C@@H](O)CN2C(=O)C2CCOCC2)O1	.	/	.	16	.
CCCSc1ccc([C@@H]2[C@@H]3C(=O)N(CC)C(=O)[C@@H]3[C@]3(C(=O)OC)CCCCN23)cc1OC	.	.	.	/	.
CN1CCN(S(=O)(=O)c2cccs2)CC1	34	.	.	.	.
Cn1cc([C@]2(O)C(=O)Nc3ccc(OC(F)(F)F)cc32)c2ccccc21	.	.	.	.	/
Cc1nn(C)cc1NC(=O)C[C@H]1CC[C@@H]2[C@H](COc3ccc(NC(=O)NC(C)C)cc3C(=O)N2C)O1	33	/	.	.	.
C[C@H](CO)N1C[C@H](C)[C@@H](CN(C)C(=O)NC2CCCCC2)Oc2ccc(NS(=O)(=O)c3cccs3)cc2C1=O	.	.	.	16!	.
C[C@@H]1CN([C@H](C)CO)C(=O)Cc2cc(NC(=O)C3CC3)ccc2O[C@@H]1CN(C)S(=O)(=O)c1ccc(Cl)cc1	.	/	.	.	.
CCOC(=O)N1CCN(C(C(=O)NC2CCCC2)C(C)C)CC1 (configuration not stated)	30.0	.	.	.	/
COc1ccc(NC(=O)Nc2ccc3c(c2)C(=O)N([C@H](C)CO)C[C@H](C)[C@H](CN(C)C(=O)c2ccccc2)OCCCC[C@H](C)O3)cc1	.	/	.	.	.
C[C@@H]1CN([C@@H](C)CO)C(=O)c2cccc(NC(=O)c3cnccn3)c2O[C@@H]1CN(C)S(=O)(=O)c1ccc(F)cc1	.	/	.	.	.
Cc1ccc(-c2ccc([C@@H]3[C@@H](CO)N4CCCCN(S(=O)(=O)c5cccc(C)c5)C[C@H]34)cc2)cc1	.	/	.	23	.
Cc1ccc(S(=O)(=O)Nc2ccc3c(c2)CC(=O)N([C@H](C)CO)C[C@@H](C)[C@@H](CN(C)C(=O)Nc2ccc(F)cc2)O3)cc1	24.8	/	.	.	.
